Assay results: ChEMBL document CHEMBL3593173, “Discovery of novel N-(5-(tert-butyl)isoxazol-3-yl)-N'-phenylurea analogs as potent FLT3 inhibitors and evaluation of their activity against acute myeloid leukemia in vitro and in vivo” (Bioorg Med Chem, 2015)
≈ marks a conversion by molar mass, not a printed value.

Legend:
[1] = system: MV4-11; test: Cytotoxicity against human MV4-11 cells incubated for 72 hrs by MTT assay; assay type: functional, cell-based; conditions: MV4-11, 72 h
In short: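 Leukemia cells were grown with 10% FBS at 37 °C in 5% CO₂; MV4-11 was kept in IMDM. Cells were seeded at 1–4 × 10⁴ per well, and an equal volume of medium containing increasing inhibitor concentrations was added. MTT was added for 2–4 h, formazan was dissolved in DMSO, and OD was read at 570 nm to derive IC50.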

[2] = Solubility in EtOH solution; assay type: physicochemical
[3] = Solubility in MeOH solution; assay type: physicochemical

Question: Which IC50 [1] does the source give for `CC(C)(C)c1cc(NC(=O)Nc2ccc(-c3nc4ccccc4s3)cc2)no1` here?
Answer: 172 nM

Question: For `CC(C)(C)c1cc(NC(=O)Nc2ccc(-c3cn4ccncc4n3)cc2)no1`, which IC50 [1] is on record?
Answer: 44.8 nM

Question: For `CCOc1ccn2cc(-c3ccc(NC(=O)Nc4cc(C(C)(C)C)on4)cc3)nc2c1`, which IC50 [1] is on record?
Answer: 11.6 nM

Question: Which solubility [2] does the source give for `Cc1ccn2cc(-c3ccc(NC(=O)Nc4cc(C(C)(C)C)on4)cc3)nc2c1` here?
Answer: 3340 µg/mL (≈ 8.58 mM)

Question: And the solubility [3]?
Answer: 6830 µg/mL (≈ 17.5 mM)

Question: What about the IC50 [1] of the same compound?
Answer: 0.79 nM
